In the library only some 3.8% were active in any assay of this set; here they are far more common.
Exocytosis inh: LAMP-1 surface exposure blockers, TALL-104 cells – cell-based, flow cytometry, MLPCN library, primary screen; TALL-104 LAMP-1 surface exposure; cells stimulated with thapsigargin and PMA; inhibition, % at 10 µM; actives 0.66% (n = 360,000);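 active = inhibition above about 55%, limit read from the data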
MPTP block: mitochondrial permeability transition pore inhibitors, primary screen, biochemical, isolated mouse mitochondria, absorbance. Ca2+ swelling absorbance, 30 min. inhibition, % at 10 µM. actives 1.4% (n = 360,000). AID 602449, 2012;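 active = inhibition of 50% or more, scaled per plate between neutral and stimulator controls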;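 also: 0% = DMSO wells given calcium and 100% = 1 mM EGTA wells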
T cell HTS: modulators of CD8 T cell-vesicle binding, primary screen, mouse 2C CD8+ T cells, flow cytometry. 2C CD8+ T cell-vesicle binding; stronger effect = lower value. actives 0.068% (n = 330,000). response (vesicle binding), % at 7 µM. AID 2052, 2009;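 active = response, share of CD8 T cells binding vesicles, and their 90th percentile fluorescence all below set limits, cut at about 80% in these data, passing the limit was not always enough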;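 also: values below 100% mean blocked vesicle binding to the CD8+ T cells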
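System: murine 2C transgenic CD8+ T lymphocytes; also added: QL9-loaded Drosophila micro-vesicles; times: binding 1.5 h at 37 °C; measured by: flow cytometry, PE anti-B7-1 (FL2) versus Alexa647 anti-CD8 (FL8), PFA-fixed; control set: Peptide-free naked vesicles (low) and QL9 vesicles with 0.7% DMSO vehicle (high)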
rCAG binder-1: binders of r(CAG) RNA repeats, primary screen, biochemical, fluorescence | r(CAG) RNA repeat, TO-PRO-1 dye displacement fluorescence | inhibition, % at 3 µM | actives 1.3% (n = 370,000);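 active = inhibition above the plate cutoff, the mean of all test compounds on that plate plus 3 SD, cut at about 35% in these data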;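 also: 0% = DMSO alone and 100% = 100 µM mitoxantrone as full dye displacement; higher means more dye released from RNA so lower well fluorescence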
V-ATPase pHluor: regulators of yeast V-ATPase proton pumping, primary screen, pHLuorin cytosolic pH fluorescence | S. cerevisiae | response, % at 10 µM | actives 0.37% (n = 350,000); in the data active = response mostly above about 7.3%, no sharp cut-off; inactive = mostly below about 5.4%; also: actives read high
B2AR ag: beta2AR agonists driving receptor internalization, primary screen, cell-based, FAP fluorogen, flow cytometry. Beta-2 adrenergic receptor (Homo sapiens), P07550. response, % (no concentration beside the values). Am2.2-beta2AR cells. actives 0.43% (n = 340,000);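 active = response above a set limit, near 3 SD of response in nonfluorescent compounds, cut at about 42% in these data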
Target sequence (P07550 whole entry, looked up): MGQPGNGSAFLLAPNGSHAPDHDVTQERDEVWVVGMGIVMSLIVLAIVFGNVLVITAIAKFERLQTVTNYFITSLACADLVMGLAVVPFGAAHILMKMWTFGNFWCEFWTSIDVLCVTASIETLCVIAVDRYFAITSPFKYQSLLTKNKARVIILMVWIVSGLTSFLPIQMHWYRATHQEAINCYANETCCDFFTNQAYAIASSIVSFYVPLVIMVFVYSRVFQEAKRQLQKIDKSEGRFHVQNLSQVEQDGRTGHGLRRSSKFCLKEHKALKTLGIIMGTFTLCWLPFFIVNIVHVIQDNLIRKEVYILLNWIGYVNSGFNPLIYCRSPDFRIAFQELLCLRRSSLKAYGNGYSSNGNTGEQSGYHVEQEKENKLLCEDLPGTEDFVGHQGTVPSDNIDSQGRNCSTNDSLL
rCAG bind conf: small molecules binding CAG repeat RNA – biochemical, fluorescence, confirmation; actives 70% (n = 4,300); inhibition, % at 3 µM; r(CAG) RNA repeat, TO-PRO-1 dye displacement fluorescence; shares compounds with rCAG binder-1;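 active = inhibition above a per-plate cutoff, the mean inhibition of sample wells plus 3 SD, cut at about 35% in these data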;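 also: loss of TO-PRO-1 fluorescence as compound displaces dye from 1x1 AA loop RNA; 0% = DMSO only wells and 100% = 100 µM mitoxantrone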
DNA CAG counter: displacement of TO-PRO-1 from CAG DNA duplex, counter-screen for rCAG RNA repeat binder project, biochemical, fluorescence, TO-PRO-1 dye, d(CAG) DNA oligo. shares compounds with rCAG binder-1. d(CAG) DNA oligo TO-PRO-1 dye displacement. inhibition, % at 3 µM. actives 94% (n = 4,300). AID 652068, 2013;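 active = inhibition above its plate's cutoff, the mean test-well inhibition plus 3 SD, cut at about 4.8% in these data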;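 also: 0% = DNA dye mix with DMSO and 100% = 100 µM mitoxantrone; hits displace the dye from DNA and so lower well fluorescence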
DNA CAG DR: inhibitors of DNA CAG/GTC TO-PRO-1 complex, dose response, counter-screen for rCAG RNA repeat binder project, biochemical, fluorescence, TO-PRO-1 dye | shares compounds with rCAG binder-1 | DNA CAG/GTC duplex TO-PRO-1 dye displacement fluorescence | IC50, µM | actives 20% (n = 250) | AID 686960, 2013; in the data active = IC50 below about 10 µM
dCAG TOPRO ctr: TO-PRO-1 dye complex inhibitors on d(CAG) DNA, dose response, counter-screen, biochemical, fluorescence, late stage. shares compounds with rCAG binder-1. d(CAG) DNA duplex TO-PRO-1 dye displacement. actives 80% (n = 30). IC50, µM
rCAG binder-2: molecules binding r(CAG) RNA repeats, late stage dose response, late-stage follow-up, biochemical, fluorescence, dose response, powder samples; shares compounds with rCAG binder-1; r(CAG) RNA TO-PRO-1 dye displacement; IC50, µM; actives 100% (n = 30)
* marks the source's active call; other numbers are inactive results; i = inactive; · = no result shown. Unless noted, no rule for the calls is given here.

SMILES | Exocytosis inh | MPTP block | T cell HTS | rCAG binder-1 | V-ATPase pHluor | B2AR ag | rCAG bind conf | DNA CAG counter | others
O=C1/C(=C\c2ccc(O)c(O)c2)SC(=S)N1Cc1ccccc1 | 4 | 38 | 219 | 64* | 0 | -175 | 69* | 38*
CCCCOc1ccc(C(=O)Oc2cc(C)[nH]c(=O)c2[N+](=O)[O-])cc1 | -2 | 2 | 509 | 3 | 2 | 2 | · | ·
Cc1ccc(O)c(N=CC2=C(O)c3ccccc3C2=O)c1 | 2 | 4 | 215 | 51* | 3 | 4 | 42* | 18*
CN[C@H]1C[C@H]2c3[nH]c4cccc(-c5ccc6c(c5)OCO6)c4c3CCN2C[C@H]1[C@H](C)O | · | · | · | 22 | · | · | · | ·
Cc1sc2c(c1C)C(O)=C(C(=O)Nc1ccccc1)S(=O)(=O)N2C | -3 | 0 | 410 | 43* | 2 | 13 | 27 | 6.9*
CC1=Nc2ccccc2/C1=C/c1c(N)n2c(S(=O)(=O)CC(C)C)nsc2nc1=O | 11 | 16 | · | 78* | -3 | 25 | 78* | 46*
NS(=O)(=O)c1ccc(Nc2nc3ccccc3nc2NS(=O)(=O)c2cccc([N+](=O)[O-])c2)cc1 | 0 | 1 | 346 | 94* | -2 | -8 | 88* | 62*
COC(=O)C1CN(Cc2ccccc2)CCS(=O)(=O)N1Cc1ccc(Cl)cc1 (stereo not drawn) | · | · | · | 2 | · | · | · | ·
O=C(NC1CCCCN(Cc2cccc(Cl)c2)C1=O)c1cccc([N+](=O)[O-])c1 (stereo not drawn) | · | · | · | 0 | · | · | · | ·
C/C(=N\NC(=O)CSc1nnc(-c2ccccc2)n1-c1ccc(C)cc1)c1ccc(-c2ccccc2)cc1 | · | · | · | 7 | · | · | · | ·
N#CCCn1cc(/C=N/O)c(-c2ccc(F)cc2)n1 | 0 | 0 | 217 | 1 | 0 | 1 | · | ·
CC1CCc2nc3ccc(S(=O)(=O)N4CCC(C(=O)NC(C)c5ccccc5)CC4)cc3c(C(=O)O)c2C1 (stereo not drawn) | -9 | 1 | i | 38* | 0 | -8 | 45* | 14*
O=C(O)CC(NC(=O)C1c2ccccc2Oc2ccccc21)c1ccc(Cl)cc1 (stereo not drawn) | -2 | 4 | 169 | 39* | 0 | 0 | 26 | 4
COc1cc(NS(=O)(=O)c2ccc(NC(=O)c3ccc(Cl)cc3Cl)cc2)ncn1 | 1 | -2 | 312 | 19 | 2 | -1 | · | ·
O=C(O)c1cccc(S(=O)(=O)N(Cc2ccccc2)c2ccc(Cl)cc2)c1 | 5 | -1 | i | 38* | 0 | -2 | 41* | 12*
O=C(/C=C/c1ccc(O)c(O)c1)c1ccc(S(=O)(=O)N2CCCCCC2)cc1 | -3 | 24 | 264 | 46* | -4 | 19 | 48* | 26*
NS(=O)(=O)c1ccc(N=Nc2c(O)c(C(=O)O)cc3ccccc23)cc1 | -3 | 5 | 237 | 46* | 3 | 4 | 48* | 26*
CC(C)(C)c1ccc(-c2nnc(SCC(=O)Nc3ccc(S(=O)(=O)Nc4nccs4)cc3)n2-c2ccc(Cl)cc2)cc1 | · | · | · | 61* | · | · | 62* | 26*
Cc1ccsc1/C=N/NC(=O)c1cccc(S(=O)(=O)Nc2ccccc2Cl)c1 | 10 | 0 | 347 | 47* | 3 | 2 | 40* | 14*
COc1cccc(/C=C2\SC(=S)N(CCCC(=O)Nc3ccc(C(=O)O)cc3)C2=O)c1 | 6 | 0 | 143 | 69* | -4 | 9 | 61* | 22*
CCC(NC(=O)Cn1c(-c2ccccc2)cc(C(C)=O)c1C)c1ccccc1 (stereo not drawn) | · | · | · | 3 | · | · | · | ·
COc1ccc(N(CC(=O)Nc2cccc(F)c2)S(=O)(=O)c2c(C)[nH]c(=O)[nH]c2=O)cc1 | -5 | 3 | 748 | 13 | -3 | -3 | · | ·
Cc1ccc(C)c(OCC(=O)Nc2ccc(S(=O)(=O)Nc3onc(C)c3C)cc2)c1 | -4 | -1 | 695 | 48* | 1 | -1 | 46* | 13*
O=C(Nc1c(-c2ccc(F)cc2)nc2ncccn12)C1CC1 | · | · | · | 1 | · | · | · | ·
O=C(O)CSCC(=O)N(Cc1ccccc1)c1nc(-c2ccccc2)c(-c2ccccc2)s1 | 5 | -4 | 607 | 68* | -4 | 3 | 86* | 54*
SMILES | Exocytosis inh | MPTP block | T cell HTS | rCAG binder-1 | V-ATPase pHluor | B2AR ag | rCAG bind conf | DNA CAG counter | others
CCC(Sc1nc(-c2ccccc2)c(C#N)c(=O)[nH]1)C(=O)Nc1nnc(C)s1 (stereo not drawn) | -2 | 0 | 138 | 44* | -4 | -12 | 43* | 12*
COc1ccccc1CNc1nc(NC(C)C)nc2ccsc12 | -13 | 5 | · | 0 | · | · | · | ·
CCOC(=O)c1sc2nc3c(SCCC(=O)O)cc(C(=O)c4cc(OC)ccc4O)cn3c(=O)c2c1C | -1 | 13 | · | 35* | 6 | -8 | 68* | 39*
CCn1c(Cc2cccs2)nnc1SCC(=O)Nc1ccc2c(c1)OCCO2 | · | · | · | 2 | · | · | · | ·
CN(C)NC(=S)Nc1cccc(C(F)(F)F)c1 | 0 | -2 | 255 | -3 | 0 | -2 | · | ·
COc1cc(/C=C(\C(=O)O)c2ccc(S(=O)(=O)N3CCCC3)s2)ccc1OCCC(C)C | 0 | -1 | · | 72* | 1 | 7 | 57* | 20*

Compound activity from PubChem.
